Test results from ChEMBL document CHEMBL4732122, “Pleiotropic prodrugs: Design of a dual butyrylcholinesterase inhibitor and 5-HT receptor antagonist with therapeutic interest in Alzheimer's disease” (Eur J Med Chem, 2021).
“And” between values parts separate entries of the source, which are not always exact repeats. Equal values may be shown once. The source made the active and inactive calls. No cut-off for these calls is given here.

Key:
[1] = target: T1, 5-hydroxytryptamine receptor 6 (Homo sapiens, UniProt P50406); assay: Displacement of [3H]-LSD from human 5HT6 receptor expressed in HEK293 cell membrane at 10^-6 M measured after 60 mins relative to control; type: cell membranes; settings: dose 1.0 µM
In short: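 Membranes of HEK-293 cells transiently expressing human 5-HT6R (4 µg protein) incubated in duplicate for 60 min at 37 °C with 2.5 nM [3H]-LSD and drug at 10^-6 or 10^-8 M. Buffer was 25 mM Tris-HCl pH 7.4 with 0.5 mM EDTA. Filtered on GF/C and washed with ice-cold Tris buffer. Non-specific binding defined with 100 µM serotonin.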

[2] = target: T2, Acetylcholinesterase (Homo sapiens, UniProt P22303); assay: Inhibition of human erythrocyte AChE at 10^-6 M using acetylthiocholine iodide as substrate peincubated for 5 mins followed by substrate addition by DTNB-reagent based Ellman's method relative to control; settings: dose 1.0 µM
In short: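 Human erythrocyte AChE diluted in 20 mM HEPES pH 8 with 0.1% Triton X-100 (0.05 U final). Preincubated 5 min at 25 °C with compound and 0.3 mM DTNB in phosphate buffer pH 7.4. Reaction started with 1 mM acetylthiocholine iodide.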

[3] = target: T3, Cholinesterase (Homo sapiens, UniProt P06276); assay: Inhibition of human BuChE at 10^-5 M using butyrylthiocholine iodide as substrate peincubated for 5 mins followed by substrate addition by DTNB-reagent based Ellman's method relative to control; settings: dose 10.0 µM
[4] = target: T1, 5-hydroxytryptamine receptor 6; assay: Displacement of [3H]-LSD from human 5HT6 receptor expressed in HEK293 cell membrane at 10^-5 M measured after 60 mins relative to control; type: cell membranes; settings: dose 10.0 µM
[5] = target: T1, 5-hydroxytryptamine receptor 6; assay: Antagonist activity at human 5HT6 receptor expressed in COS-7 cells assessed as inhibition of 5HT-induced cAMP accumulation preincubated for 7 mins followed by 5-HT addition and measured after 10 mins by HTRF assay relative to control; type: functional, cell-based; design: scale not given: the % may be the effect or the level left; settings: COS7, filed as antagonist
In short: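 COS-7 cells grown in DMEM with 10% dialyzed FCS, transiently transfected by electroporation with HA-tagged 5-HT6R plasmid, seeded. 24 h later, ligands added at 37 °C for 7 min. Then 5-HT (5.10^-7 M final) plus RO-20-1724 (0.1 mM final) added for 10 min at 37 °C. Cells lysed in 0.1% Triton X-100 and cAMP read by HTRF. Log IC50 is mean ± SEM of three experiments.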

[6] = target: T3, Cholinesterase; assay: Inhibition of human BuChE using butyrylthiocholine iodide as substrate peincubated for 5 mins followed by substrate addition by DTNB-reagent based Ellman's method
[7] = target: T2, Acetylcholinesterase; assay: Inhibition of human erythrocyte AChE using acetylthiocholine iodide as substrate peincubated for 5 mins followed by substrate addition by DTNB-reagent based Ellman's method
[8] = Stability of compound in PBS buffer at pH 7.4 assessed as equine BuChE mediated decarbamoylation of compound at 5 uM incubated for 24 hrs by HPLC-LC/MS analysis; type: physicochemical; settings: pH 7.4, 24 h
In short: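 Compound (5 µM) incubated in PBS pH 7.4 at 25 °C with 250 U/mL BuChE, or without enzyme as control. After incubation, extracted with ethyl acetate, evaporated and taken up in acetonitrile. Analyzed by C18 reversed-phase HPLC (water/acetonitrile with 0.1% formic acid, detection 280 nm) and LC-MS.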

[9] = Toxicity of compound in ip dosed NMRI mouse assessed as mortality after 24 hrs; type: organism-based; settings: in vivo
In short: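 Mice in groups of four given 1, 10 or 100 mg/kg ip in 0.9% NaCl. Behavioral and neurological signs scored by standardized observation at 30 min, 3 h and 24 h. Approximate LD50 from mortality at 24 h. Amphetamine 2 mg/kg and chlorpromazine 10 mg/kg served as references.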

[10] = Effect on spontaneous locomotory activity in NMRI mouse at 1 to 10 mg/kg, ip measured for 30 mins; type: ADME, organism-based; settings: in vivo, 0.5 h, dose 1-10 mg/kg
In short: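 Mice dosed ip at 1, 3 or 10 mg/kg in 0.9% NaCl, 30 min before test; chlorpromazine 3 mg/kg as depressive reference. Locomotion counted as infrared beam breaks in individual cages of an actimeter over 30 min. n = 8 per group; analyzed by ANOVA.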

[11] = target: T1, 5-hydroxytryptamine receptor 6; assay: Antagonist activity at human 5HT6 receptor expressed in COS-7 cells assessed as inhibition of 5HT-induced cAMP accumulation preincubated for 7 mins followed by 5-HT addition and measured after 10 mins by HTRF assay; type: functional, cell-based, COS7
In short: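 COS-7 cells grown in DMEM with 10% dialyzed FCS, transiently transfected by electroporation with HA-tagged 5-HT6R plasmid, seeded. 24 h later, ligands added at 37 °C for 7 min. Cells lysed in 0.1% Triton X-100 and cAMP read by HTRF. Log IC50 is mean ± SEM of three experiments.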

[12] = target: T1, 5-hydroxytryptamine receptor 6; assay: Displacement of [3H]-LSD from human 5HT6 receptor expressed in HEK293 cell membrane measured after 60 mins; type: cell membranes
[13] = target: Cholinesterase (Equus caballus) (UniProt P81908); assay: Mixed type inhibition of equine BuchE at 10 to 500 nM using varying levels of butyrylthiocholine iodide as substrate by Lineweaver-Burk plot analysis; settings: dose 10-500 nM
In short: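 Ellman method with equine BuChE. Butyrylthiocholine iodide varied from 0.1 to 1 mM, inhibitor at 10, 50, 100 and 500 nM. Double-reciprocal plots of 1/velocity versus 1/[substrate] used to assign the inhibition mode.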

[14] = test system: Mus musculus; assay: Reversal of scopolamine-induced working memory deficit in NMRI mouse assessed as increase in spontaneous alteration at 10 mg/kg, ip measured after 30 mins by Y-maze test; type: functional, organism-based
In short: (§1)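 Compound 10 mg/kg ip in 0.9% NaCl given 30 min before test. Scopolamine 0.5 mg/kg or MK801 0.1 mg/kg given sc 20 min before test to induce the deficit. Mouse placed in a three-arm Y maze for a 5 min session; arm-entry sequence recorded by an observer to score spontaneous alternation. n = 9 per group.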

[15] = species on record: Homo sapiens; assay: Selectivity index, ratio of IC50 for human BuChE to IC50 for human erythrocyte AChE
[16] = test system: Mus musculus; assay: Reversal of MK801-induced working memory deficit in NMRI mouse assessed as increase in spontaneous alteration at 10 mg/kg, ip measured after 30 mins by Y-maze test; type: functional, organism-based; in short: as §1

T1 sequence (P50406 whole entry): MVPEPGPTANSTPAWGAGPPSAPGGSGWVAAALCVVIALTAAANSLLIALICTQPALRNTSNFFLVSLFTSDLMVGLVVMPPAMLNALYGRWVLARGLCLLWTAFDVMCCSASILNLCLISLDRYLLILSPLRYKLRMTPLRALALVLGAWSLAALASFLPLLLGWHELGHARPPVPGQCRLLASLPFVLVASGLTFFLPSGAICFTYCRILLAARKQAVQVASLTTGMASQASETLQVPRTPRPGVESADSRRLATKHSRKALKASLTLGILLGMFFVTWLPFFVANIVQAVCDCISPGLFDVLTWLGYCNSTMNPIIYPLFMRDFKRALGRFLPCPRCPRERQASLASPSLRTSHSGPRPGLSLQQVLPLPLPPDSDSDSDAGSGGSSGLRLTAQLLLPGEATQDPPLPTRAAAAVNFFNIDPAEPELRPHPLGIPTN
T3 sequence (P06276 whole entry): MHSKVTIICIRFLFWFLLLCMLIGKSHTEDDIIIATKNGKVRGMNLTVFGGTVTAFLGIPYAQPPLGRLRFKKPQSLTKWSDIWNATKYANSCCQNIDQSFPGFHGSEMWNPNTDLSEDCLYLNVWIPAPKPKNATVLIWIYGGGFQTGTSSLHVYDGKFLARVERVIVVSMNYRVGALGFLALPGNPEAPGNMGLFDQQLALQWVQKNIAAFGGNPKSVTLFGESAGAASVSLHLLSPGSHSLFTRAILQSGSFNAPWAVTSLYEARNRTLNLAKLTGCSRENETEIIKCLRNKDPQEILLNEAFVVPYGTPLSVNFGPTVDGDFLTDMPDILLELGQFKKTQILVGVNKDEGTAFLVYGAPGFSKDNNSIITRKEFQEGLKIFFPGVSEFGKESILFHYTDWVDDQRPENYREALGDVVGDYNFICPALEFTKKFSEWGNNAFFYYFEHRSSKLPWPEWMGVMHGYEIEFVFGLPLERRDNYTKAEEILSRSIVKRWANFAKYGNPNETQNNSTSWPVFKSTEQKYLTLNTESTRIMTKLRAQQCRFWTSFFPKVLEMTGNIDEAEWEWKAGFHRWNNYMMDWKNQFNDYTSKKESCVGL
T2 sequence (P22303 whole entry): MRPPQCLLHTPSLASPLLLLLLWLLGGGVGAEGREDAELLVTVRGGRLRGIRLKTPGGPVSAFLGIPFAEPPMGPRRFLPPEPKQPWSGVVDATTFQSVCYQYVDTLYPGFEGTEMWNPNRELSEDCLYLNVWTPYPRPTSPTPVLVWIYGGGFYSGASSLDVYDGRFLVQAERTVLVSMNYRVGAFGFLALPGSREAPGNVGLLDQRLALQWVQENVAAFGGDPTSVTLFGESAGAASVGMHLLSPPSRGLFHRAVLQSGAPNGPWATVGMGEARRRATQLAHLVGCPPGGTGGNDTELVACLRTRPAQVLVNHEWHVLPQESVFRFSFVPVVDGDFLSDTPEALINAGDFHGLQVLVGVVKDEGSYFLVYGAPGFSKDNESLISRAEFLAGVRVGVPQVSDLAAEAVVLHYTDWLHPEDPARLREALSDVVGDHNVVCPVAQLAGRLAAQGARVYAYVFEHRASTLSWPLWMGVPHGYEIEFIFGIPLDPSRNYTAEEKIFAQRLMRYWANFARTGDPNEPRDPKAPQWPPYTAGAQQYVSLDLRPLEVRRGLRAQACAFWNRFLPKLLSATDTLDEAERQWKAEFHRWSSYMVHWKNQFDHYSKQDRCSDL
Sequence of Cholinesterase (Equus caballus) (P81908 whole entry): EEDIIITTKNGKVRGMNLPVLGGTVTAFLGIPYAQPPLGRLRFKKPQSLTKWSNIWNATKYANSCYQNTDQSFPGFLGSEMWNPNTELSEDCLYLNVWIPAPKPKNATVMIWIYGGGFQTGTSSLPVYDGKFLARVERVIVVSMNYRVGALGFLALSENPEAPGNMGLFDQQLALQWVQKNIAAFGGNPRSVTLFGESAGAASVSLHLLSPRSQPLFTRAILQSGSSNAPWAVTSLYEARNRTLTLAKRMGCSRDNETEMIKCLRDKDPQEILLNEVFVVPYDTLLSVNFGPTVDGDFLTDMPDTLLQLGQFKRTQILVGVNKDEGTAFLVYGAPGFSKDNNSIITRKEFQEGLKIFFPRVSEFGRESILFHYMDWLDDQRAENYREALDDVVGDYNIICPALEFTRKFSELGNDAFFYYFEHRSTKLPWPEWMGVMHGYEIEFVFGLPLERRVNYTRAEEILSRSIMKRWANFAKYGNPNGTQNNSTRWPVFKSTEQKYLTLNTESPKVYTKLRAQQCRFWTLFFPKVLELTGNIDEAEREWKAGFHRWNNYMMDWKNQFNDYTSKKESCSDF

## Fc1ccc2c(CCNCc3cccc(OCc4ccccc4)c3)c[nH]c2c1
[1]; filed as antagonist
  inhibition: 103%
[2]
  inhibition: 4%
[3]
  inhibition: 2%
[4]
  inhibition: 14%

## Fc1ccc2c(CCNCc3cccc(OCC(F)(F)C(F)F)c3)c[nH]c2c1
[5]
  Activity: 101%
[1]; filed as antagonist
  inhibition: 106%
[2]
  inhibition: 6%
[4]; filed as antagonist
  inhibition: 88%

## CCN(C)C(=O)Oc1cccc(CNCCc2c[nH]c3cc(F)ccc23)c1 [listing 1 of 2 here]
[6]
  IC50: 927 nM
[7]
  IC50: 16500 nM

## CCN(C)C(=O)Oc1cccc(CNCCc2c[nH]c3cc(F)ccc23)c1.O=C(O)/C=C/C(=O)O
[8]
  Drug metabolism: Metabolite_Detected
[6]
  IC50: 835 nM
[7]
  IC50: 17600 nM
[9]
  LD50 at 24 h: > 100 mg/kg
[10]
  Activity: Non-Toxic

## O=C(O)/C=C/C(=O)O.Oc1cccc(CNCCc2c[nH]c3cc(F)ccc23)c1
[11]
  IC50: 2000 nM
[9]
  LD50 at 24 h: > 100 mg/kg
[12]
  Ki: 4.3 nM
[10]
  Activity: Non-Toxic

## C[C@]12N[C@H](Cc3ccccc31)c1ccccc12 [DIZOCILPINE]
[6]
  IC50: 16000 nM

## CCN(C)C(=O)Oc1cccc(CNCCc2c[nH]c3cc(F)ccc23)c1 [listing 2 of 2 here]
[13]
  inhibition: Active
[14]
  Activity: Active
[15]
  Ratio IC50: 0.06 and 0.05
[1]
  inhibition: 37%
[1]; filed as antagonist
  inhibition: 53%
[16]
  Activity: inactive
[2]
  inhibition: 9% and 5%
[3]
  inhibition: 93% and 97%
[4]
  inhibition: 24% and 32%

## Oc1cccc(CNCCc2c[nH]c3cc(F)ccc23)c1 [listing 1 of 2 here]
[12]
  Ki: 11.4 nM

## Oc1cccc(CNCCc2c[nH]c3cc(F)ccc23)c1 [listing 2 of 2 here]
[14]
  Activity: inactive
[5]
  Activity: 87.2%
[1]; filed as antagonist
  inhibition: 104% and 85%
[16]
  Activity: Active
[2]
  inhibition: 8% and 2%
[3]
  inhibition: 11% and 8%
[4]
  inhibition: 33%
[4]; filed as antagonist
  inhibition: 48%
